Paper PMC8210293 (Experimental and Therapeutic Medicine, 2021)

Key:
Assay type in all cases: in vitro ADME
[1] = molecular target: T1, recombinant human UGT1A3 (Homo sapiens, UniProt P35503); assay: Inhibition of recombinant UGT1A3-catalyzed 4-MU glucuronidation; conditions: for Ki: UGT1A3
T1 sequence (P35503 29-534): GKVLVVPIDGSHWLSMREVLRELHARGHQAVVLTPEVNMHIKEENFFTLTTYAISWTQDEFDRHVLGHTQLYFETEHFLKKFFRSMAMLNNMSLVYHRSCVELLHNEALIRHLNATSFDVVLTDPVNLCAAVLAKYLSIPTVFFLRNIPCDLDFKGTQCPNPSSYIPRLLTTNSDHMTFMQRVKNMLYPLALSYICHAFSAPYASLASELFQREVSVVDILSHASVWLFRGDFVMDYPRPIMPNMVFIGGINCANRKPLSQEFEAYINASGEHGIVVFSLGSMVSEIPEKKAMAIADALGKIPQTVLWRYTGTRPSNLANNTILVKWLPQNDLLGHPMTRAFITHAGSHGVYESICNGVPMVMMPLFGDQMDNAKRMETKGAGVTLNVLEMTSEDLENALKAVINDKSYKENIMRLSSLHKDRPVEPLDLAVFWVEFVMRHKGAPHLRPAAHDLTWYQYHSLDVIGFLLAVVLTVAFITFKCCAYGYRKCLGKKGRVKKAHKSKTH
How it was run: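 Insect-cell-expressed recombinant human UGT1A3 (0.05 mg/ml), 1,200 µM 4-MU, 5 mM UDPGA, 5 mM MgCl2, 50 mM Tris-HCl pH 7.4, DMSO <0.5%. Preincubated 5 min at 37 °C, UDPGA-initiated, run 120 min, quenched with cold methanol plus internal standard. 4-MU-G by LC-MS/MS MRM. Remaining activity vs blank at 50 µM. […] Ki from inhibition-model fits and Lineweaver-Burk/Dixon plots.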

[2] = molecular target: T2, recombinant human UGT1A6 (Homo sapiens, UniProt P19224); assay: Inhibition of recombinant UGT1A6-catalyzed 4-MU glucuronidation; conditions: Dixon and Lineweaver-Burk plots
T2 sequence (P19224 27-532): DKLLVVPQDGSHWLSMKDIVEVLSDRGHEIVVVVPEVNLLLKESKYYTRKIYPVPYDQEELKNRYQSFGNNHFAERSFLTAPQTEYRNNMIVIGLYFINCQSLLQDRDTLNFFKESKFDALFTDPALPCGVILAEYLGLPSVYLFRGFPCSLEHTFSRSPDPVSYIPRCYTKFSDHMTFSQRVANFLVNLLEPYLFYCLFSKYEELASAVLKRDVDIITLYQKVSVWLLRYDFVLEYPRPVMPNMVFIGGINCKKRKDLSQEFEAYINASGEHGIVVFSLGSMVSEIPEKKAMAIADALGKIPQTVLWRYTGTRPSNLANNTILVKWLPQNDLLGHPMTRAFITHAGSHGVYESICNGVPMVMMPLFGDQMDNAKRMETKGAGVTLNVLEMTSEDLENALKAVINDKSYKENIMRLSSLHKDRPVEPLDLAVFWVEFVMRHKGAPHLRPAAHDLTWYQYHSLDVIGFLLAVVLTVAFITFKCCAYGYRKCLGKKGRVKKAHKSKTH

[3] = molecular target: T3, recombinant human UGT1A9 (Homo sapiens, UniProt O60656); assay: Inhibition of recombinant UGT1A9-catalyzed 4-MU glucuronidation
T3 sequence (O60656 26-530): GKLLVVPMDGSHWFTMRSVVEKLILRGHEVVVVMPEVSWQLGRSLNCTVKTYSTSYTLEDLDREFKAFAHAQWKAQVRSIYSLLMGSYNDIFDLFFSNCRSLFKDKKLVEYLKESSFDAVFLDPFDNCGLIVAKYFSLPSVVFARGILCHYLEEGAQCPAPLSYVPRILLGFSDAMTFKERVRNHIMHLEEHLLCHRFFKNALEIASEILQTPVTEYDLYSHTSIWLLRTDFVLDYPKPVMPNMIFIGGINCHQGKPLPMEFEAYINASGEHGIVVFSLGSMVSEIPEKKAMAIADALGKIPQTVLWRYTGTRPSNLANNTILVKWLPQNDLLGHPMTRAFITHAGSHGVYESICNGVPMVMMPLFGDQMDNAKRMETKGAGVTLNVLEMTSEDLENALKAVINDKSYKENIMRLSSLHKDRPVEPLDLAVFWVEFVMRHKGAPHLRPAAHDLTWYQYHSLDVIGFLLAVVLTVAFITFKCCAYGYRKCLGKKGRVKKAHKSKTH
How it was run: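 UGT1A9 incubations used recombinant human enzyme from baculovirus-insect cells (0.05 mg/ml), 30 µM 4-MU, 5 mM UDPGA, 5 mM MgCl2, 50 mM Tris-HCl pH 7.4, DMSO <0.5%. Preincubated 5 min at 37 °C, UDPGA-started, run 30 min, stopped with cold methanol plus internal standard. 4-MU-G by LC-MS/MS MRM. Remaining activity vs blank at 50 µM. […] Ki and type from model fits and Lineweaver-Burk/Dixon plots.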

[4] = molecular target: T4, recombinant human UGT1A1 (Homo sapiens, UniProt P22309); assay: Inhibition of recombinant UGT1A1-catalyzed 4-MU glucuronidation
T4 sequence (P22309 26-533): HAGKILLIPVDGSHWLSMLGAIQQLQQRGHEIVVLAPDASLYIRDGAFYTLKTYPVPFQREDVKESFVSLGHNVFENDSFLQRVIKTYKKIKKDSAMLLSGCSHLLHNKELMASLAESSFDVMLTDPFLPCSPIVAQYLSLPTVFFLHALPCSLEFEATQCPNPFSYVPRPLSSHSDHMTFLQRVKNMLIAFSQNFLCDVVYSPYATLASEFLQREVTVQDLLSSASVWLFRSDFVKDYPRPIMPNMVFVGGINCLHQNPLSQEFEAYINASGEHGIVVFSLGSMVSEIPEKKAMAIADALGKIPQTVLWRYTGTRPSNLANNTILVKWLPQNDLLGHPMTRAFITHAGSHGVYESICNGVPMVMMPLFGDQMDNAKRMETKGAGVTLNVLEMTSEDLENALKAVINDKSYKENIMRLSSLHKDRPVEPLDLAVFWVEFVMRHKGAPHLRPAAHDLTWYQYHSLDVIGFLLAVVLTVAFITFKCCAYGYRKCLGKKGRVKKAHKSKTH
How it was run: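 Recombinant human UGT1A1 from baculovirus-infected insect cells (0.125 mg/ml), 30 µM 4-MU, 5 mM UDPGA, 5 mM MgCl2, 50 mM Tris-HCl pH 7.4, DMSO <0.5%. Preincubated 5 min at 37 °C, started with UDPGA, run 120 min, stopped with cold methanol plus internal standard. 4-MU-G measured by LC-MS/MS MRM. Remaining activity vs blank at 50 µM. […] Ki by model fitting. Type from Lineweaver-Burk/Dixon plots.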

An IC50 [1] of 10600 nM, a Ki ([1]; Inhibitory potential class based on Ki) of 1000 to 10000 nM and a Ki ([1]; Ki, second plot of Lineweaver-Burk slopes) of 1600 nM were found for `O=c1c(O)c(-c2ccc(O)c(O)c2)oc2cc(O)cc(O)c12` [Quercetin, 3,3',4',5,7-pentahydroxyflavone] in this work. For the same compound, the Inhibition type [2] was “non-competitive inhibition”, the IC50 [3] was 2810 nM and the Ki [3] was 510 nM. For the same compound, the Inhibition type ([3]; UGT1A9, Dixon and Lineweaver-Burk plots) was “competitive inhibition”, the IC50 [4] was 7470 nM and the Ki ([4]; Inhibitory potential class based on Ki, UGT1A1) was 1000 to 10000 nM. The Inhibition type ([4]; UGT1A1, Dixon and Lineweaver-Burk plots) was “non-competitive inhibition”.
